What was measured:
[1] = system: TLR8; assay: Inhibition of TLR8-mediated cytokine and chemokine production in hPBMCs; assay type: cell-based, human; conditions: 12 h, proinflammatory cytokines (Fig. 4)
[2] = system: human peripheral blood mononuclear cells; assay: IFN-α induction in human PBMCs; assay type: cell-based; conditions: hPBMCs, 12 h, graded concentrations
Procedure, shortened: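 PBMCs from healthy donors, isolated by Ficoll-Hypaque gradient centrifugation and stimulated with graded concentrations of test compound for 12 h. Supernatants collected by centrifugation and diluted 1:20. IFN-α measured in triplicate by high-sensitivity human IFN-α-specific ELISA.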

[3] = system: TLR7; assay: Inhibition of TLR7-mediated cytokine and chemokine production in hPBMCs; assay type: cell-based; conditions: Homo sapiens, 12 h, read-out: IC50, inhibition of TLR7-induced cytokine and chemokine release
[4] = system: TLR7; assay: Schild plot analysis of inhibition of TLR7-induced activation; assay type: cell-based, human; conditions: imidazoquinoline TLR7-specific agonist, checker-board format
[5] = system: TLR8; assay: Schild plot analysis of inhibition of TLR8-induced activation; assay type: cell-based, human; conditions: CL075 TLR8-specific agonist, checker-board format

CCN(CC)CCCC(C)Nc1ccnc2cc(Cl)ccc12 (stereo not drawn) [Chloroquine, chloroquine, reference compound]
Inhibition of TNF-α and IL-1β production [1]: feeble inhibitor

CCCCc1nc2c(N)nc3ccccc3c2n1Cc1ccc(CNC(=O)CCCCCCCCCCC(=O)NCc2ccc(Cn3c(CCCC)nc4c(N)nc5ccccc5c43)cc2)cc1 [Compound 10c]
IFN-α induction [2]: most potent

Nc1nc2ccccc2c2c1nc(CCCc1nc3c(N)nc4ccccc4c3n1Cc1ccccc1)n2Cc1ccccc1 [Compound 4a, 2,2′-(propane-1,3-diyl)bis(1-benzyl-1H-imidazo[4,5-c]quinolin-4-amine)]
IC50 [3]: 50 to 300 nM | Inhibition of TNF-α and IL-1β production [1]: potently inhibits | Schild plot slope, TLR7 inhibition [4]: 1.12 | Schild plot slope, TLR8 inhibition [5]: 0.51

From PMC3276691 (Journal of Medicinal Chemistry, 2012)
